Measured values taken from PubChem BioAssay.
Calls of active or inactive are those of the source.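 The calls were made as follows, unless noted: active = GFP response above 150% of the DMSO level; inconclusive = fewer than 70 events counted for a yeast strain; inactive = the rest.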

Assays:
[1] = hit retest on RPL19A-GFP reporter strain – cell-based, S. cerevisiae, flow cytometry, cherry picks, mother/daughter gates, confirmation (AID 2270;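 active = GFP response below 50% of the DMSO control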); conditions: 3 h, at 10 µM, stronger effect = lower value, 100 = same GFP as DMSO wells
[2] = yeast TOR pathway reporter LAP4-GFP change – cell-based, cherry picks, flow cytometry, mother/daughter gates, confirmation (AID 2271;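 active = GFP response above 150% of the DMSO control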;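 also: ratio of sample to DMSO plate mean so 100% equals DMSO level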); conditions: S. cerevisiae LAP4-GFP strain, 3 h, at 10 µM, stronger effect = higher value, 100 means same as DMSO control
Outline: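 System: GFP-fusion yeast strain | Input: Yeast cells seeded at OD600 of 0.2 | Technique: HT flow cytometry, GFP fluorescence channel | Read-out: % GFP response vs DMSO | Dosing: Single test-compound dose, 10 µM final | Controls: Positive rapamycin (400 ng/mL), negative DMSO | Times: 3 h treatment at 30 °C with rotation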

[3] = TOR pathway reporter MEP2-GFP, retest of hits – S. cerevisiae, flow cytometry GFP, cherry picks, confirmation (AID 2272;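 active = GFP response above 150% of the DMSO control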;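 also: ratio of well signal to plate DMSO mean so 100% equals DMSO level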); conditions: S. cerevisiae MEP2-GFP strain, 3 h, at 10 µM, stronger effect = higher value
[4] = TOR pathway CIT2 reporter hit retest – S. cerevisiae, GFP fusion, cherry picks, mother/daughter gates, confirmation (AID 2274); conditions: S. cerevisiae CIT2-GFP strain, flow cytometry, 3 h, at 10 µM, stronger effect = higher value
[5] = measured here: daughter cell gate
[6] = measured here: mother cell gate
[7] = measured here: daughter cell gate response
[8] = measured here: mother cell gate response

| Compound | GFP response vs DMSO [1] | GFP response vs DMSO [1, 5] [%] | GFP response vs DMSO [1, 6] [%] | GFP response relative to DMSO [2] | GFP response relative to DMSO [2, 7] [%] | GFP response relative to DMSO [2, 8] [%] | GFP response vs DMSO [3] | GFP response, % of DMSO [4] | GFP response, % of DMSO [4, 5] [%] | GFP response, % of DMSO [4, 6] [%] |
| --- | --- | --- | --- | --- | --- | --- | --- | --- | --- | --- |
| CS(=O)(=O)c1sc(C#N)c2c1C(=O)CC(c1ccccc1)C2 (stereo unspecified) | 103% (inactive) | 111 | 96.6 | 174% (active) | 168 | 179 | 116% (inactive) | 105% (inactive) | 111 | 95.7 |
| O=C(Nc1nc(-c2ccccc2)cs1)c1cccc([N+](=O)[O-])c1 | 102% (inactive) | 100 | 94.5 | 101% (inactive) | 95.9 | 95.2 | 105% (inactive) | 98.8% (inactive) | – | – |
| CCCc1[nH]nc2c1C(c1ccc(OC(=O)N3CCOCC3)cc1)C(C#N)=C(N)O2 (stereo unspecified) | 98.2% (inactive) | 97.1 | 96.4 | 97.9% (inactive) | 94.4 | 94 | 100% (inactive) | 101% (inactive) | – | – |
| O=C(Nc1ccc(F)cc1)C1CCCN(c2cnccn2)C1 (stereo unspecified) | 102% (inactive) | 101 | 102 | 99.5% (inactive) | 99.1 | 100 | 96.8% (inactive) | 102% (inactive) | 99.2 | 103 |
| CCOCCCNC(=O)/C(C#N)=C/c1ccc([N+](=O)[O-])o1 | 118% (inactive) | 91.2 | 87.9 | 212% (active) | 132 | 129 | 285% (active) | 182% (active) | 114 | 110 |
| O=C(OCn1ncc(Br)c(Br)c1=O)c1ccccc1Cl | 94.1% (inactive) | 96.2 | 90.1 | 172% (active) | 150 | 167 | 112% (inactive) | 95% (inactive) | 104 | 86.3 |
| O=[N+]([O-])c1ccc(Sc2ccc(Cl)c(Cl)c2)nc1 | 97.1% (inactive) | 96.1 | 96.9 | 98.9% (inactive) | 102 | 100 | 103% (inactive) | 98.6% (inactive) | 99.3 | 99.3 |
| Clc1ccc(-c2nnnn2-c2ccc(Cl)cc2)cc1 | 101% (inactive) | 102 | 100 | 97.7% (inactive) | 102 | 96.4 | 99.3% (inactive) | 100% (inactive) | 101 | 99.3 |
